{"source": "ChEMBL document CHEMBL4376814", "about": "“Novel cyclin-dependent kinase 9 (CDK9) inhibitor with suppression of cancer stemness activity against non-small-cell lung cancer” (Eur J Med Chem, 2019)", "key": {"[1]": {"molecular_target": "CDK6/cyclin D3 (Homo sapiens, UniProt Q00534)", "experiment": "Inhibition of recombinant full-length human CDK6/cyclinD3 using histone H1 as substrate measured after 40 mins in presence of [gamma33P]ATP by scintillation counting method", "assay_type": "protein-complex assay"}, "[2]": {"system": "A549", "experiment": "Antiproliferative activity against human A549 cells assessed as inhibition of cell viability at 10 uM after 72 hrs by CCK-8 assay relative to control", "assay_type": "functional", "settings": "A549, 72 h", "method_in_brief": "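Single-concentration viability screen using CCK-8. Cells were seeded at 3000/well and treated for 72 h. A450 read after 1-4 h with reagent. Percent inhibition calculated against untreated control and blank wells as (Ac−As)/(Ac−Ab)×100%.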"}, "[3]": {"system": "Hep 3B2", "experiment": "Antiproliferative activity against human Hep3B cells assessed as inhibition of cell viability after 72 hrs by CCK-8 assay", "assay_type": "functional, cell-based", "method_in_brief": "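Cells kept at 37 °C, 5% CO2 in DMEM or RPMI-1640 with 10% FBS and 1% penicillin/streptomycin, then seeded at 3000 cells/well (adherent) or 10,000 cells/well (suspension). Exposed to a range of concentrations for 72 h. CCK-8 added for 1-4 h before reading A450. […] Three independent experiments.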"}, "[4]": {"system": "NCI-H1299", "experiment": "Antitumour activity against human H1299 cells xenografted in Balb/c mouse assessed as inhibition of tumour growth at 80 mg/kg, po administered for 21 days by digital caliper method relative to control", "assay_type": "functional", "settings": "504 h, read-out: TGI", "method_in_brief": "(§1)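 Female nude mice, 6-8 weeks old, injected subcutaneously with 1×10^6 H1299 cells (100 µL of a 1×10^7/mL suspension in serum-free medium). At 100-120 mm3, randomized into groups of 5. Dosed orally each day for 21 days with drug dissolved in DMSO, or with vehicle. Caliper measurements and body weight taken every other day. Volume = short²×long×0.5. Growth inhibition based on change in volume relative to vehicle. Tumours weighed at the end.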"}, "[5]": {"system": "NCI-H1299", "experiment": "Antitumour activity against human H1299 cells xenografted in Balb/c mouse assessed as reduction in tumour size at 20 to 80 mg/kg, po after 21 days by digital caliper method", "assay_type": "functional, organism-based", "method_in_brief": "as §1"}, "[6]": {"molecular_target": "Mitogen-activated protein kinase kinase kinase 2 (Homo sapiens) (UniProt Q9Y2U5)", "experiment": "Inhibition of full-length recombinant human MEKK2 at 1 uM using myelin basic protein as substrate measured after 40 mins in presence of [gamma33P]ATP by scintillation counting method relative to control", "method_in_brief": "(§2)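 Percent inhibition of kinase activity at a single compound concentration, measured by the outsourced Eurofins KinaseProfiler panel. Values are the mean of two independent experiments.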"}, "[7]": {"system": "Hepatocyte growth factor receptor (Homo sapiens), P08581 [M1250T]", "experiment": "Inhibition of recombinant human MET A1209G/V1290L/M1268T mutant (974 to end residues) at 1 uM using KKKGQEEEYVFIE as substrate measured after 40 mins in presence of [gamma33P]ATP by scintillation counting method relative to control"}, "[8]": {"molecular_target": "CDK12/Cyclin K (Homo sapiens) (UniProt O75909+Q9NYV4)", "sequence (O75909 whole entry, looked up)": "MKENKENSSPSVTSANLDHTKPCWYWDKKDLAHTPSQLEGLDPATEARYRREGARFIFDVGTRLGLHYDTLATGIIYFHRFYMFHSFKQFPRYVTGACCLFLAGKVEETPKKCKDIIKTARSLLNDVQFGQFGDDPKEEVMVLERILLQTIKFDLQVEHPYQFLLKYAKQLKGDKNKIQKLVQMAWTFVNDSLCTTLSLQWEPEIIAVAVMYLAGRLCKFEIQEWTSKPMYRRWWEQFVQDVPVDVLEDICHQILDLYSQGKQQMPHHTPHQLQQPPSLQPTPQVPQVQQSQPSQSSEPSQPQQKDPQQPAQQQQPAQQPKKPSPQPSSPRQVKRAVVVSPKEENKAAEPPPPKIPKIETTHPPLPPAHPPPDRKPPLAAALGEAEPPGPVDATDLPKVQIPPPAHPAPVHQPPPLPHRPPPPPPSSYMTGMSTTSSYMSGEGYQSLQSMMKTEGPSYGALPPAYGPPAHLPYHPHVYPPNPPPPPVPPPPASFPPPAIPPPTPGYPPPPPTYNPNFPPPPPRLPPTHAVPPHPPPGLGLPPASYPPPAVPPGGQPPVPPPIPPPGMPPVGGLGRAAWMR", "sequence (Q9NYV4 whole entry, looked up)": "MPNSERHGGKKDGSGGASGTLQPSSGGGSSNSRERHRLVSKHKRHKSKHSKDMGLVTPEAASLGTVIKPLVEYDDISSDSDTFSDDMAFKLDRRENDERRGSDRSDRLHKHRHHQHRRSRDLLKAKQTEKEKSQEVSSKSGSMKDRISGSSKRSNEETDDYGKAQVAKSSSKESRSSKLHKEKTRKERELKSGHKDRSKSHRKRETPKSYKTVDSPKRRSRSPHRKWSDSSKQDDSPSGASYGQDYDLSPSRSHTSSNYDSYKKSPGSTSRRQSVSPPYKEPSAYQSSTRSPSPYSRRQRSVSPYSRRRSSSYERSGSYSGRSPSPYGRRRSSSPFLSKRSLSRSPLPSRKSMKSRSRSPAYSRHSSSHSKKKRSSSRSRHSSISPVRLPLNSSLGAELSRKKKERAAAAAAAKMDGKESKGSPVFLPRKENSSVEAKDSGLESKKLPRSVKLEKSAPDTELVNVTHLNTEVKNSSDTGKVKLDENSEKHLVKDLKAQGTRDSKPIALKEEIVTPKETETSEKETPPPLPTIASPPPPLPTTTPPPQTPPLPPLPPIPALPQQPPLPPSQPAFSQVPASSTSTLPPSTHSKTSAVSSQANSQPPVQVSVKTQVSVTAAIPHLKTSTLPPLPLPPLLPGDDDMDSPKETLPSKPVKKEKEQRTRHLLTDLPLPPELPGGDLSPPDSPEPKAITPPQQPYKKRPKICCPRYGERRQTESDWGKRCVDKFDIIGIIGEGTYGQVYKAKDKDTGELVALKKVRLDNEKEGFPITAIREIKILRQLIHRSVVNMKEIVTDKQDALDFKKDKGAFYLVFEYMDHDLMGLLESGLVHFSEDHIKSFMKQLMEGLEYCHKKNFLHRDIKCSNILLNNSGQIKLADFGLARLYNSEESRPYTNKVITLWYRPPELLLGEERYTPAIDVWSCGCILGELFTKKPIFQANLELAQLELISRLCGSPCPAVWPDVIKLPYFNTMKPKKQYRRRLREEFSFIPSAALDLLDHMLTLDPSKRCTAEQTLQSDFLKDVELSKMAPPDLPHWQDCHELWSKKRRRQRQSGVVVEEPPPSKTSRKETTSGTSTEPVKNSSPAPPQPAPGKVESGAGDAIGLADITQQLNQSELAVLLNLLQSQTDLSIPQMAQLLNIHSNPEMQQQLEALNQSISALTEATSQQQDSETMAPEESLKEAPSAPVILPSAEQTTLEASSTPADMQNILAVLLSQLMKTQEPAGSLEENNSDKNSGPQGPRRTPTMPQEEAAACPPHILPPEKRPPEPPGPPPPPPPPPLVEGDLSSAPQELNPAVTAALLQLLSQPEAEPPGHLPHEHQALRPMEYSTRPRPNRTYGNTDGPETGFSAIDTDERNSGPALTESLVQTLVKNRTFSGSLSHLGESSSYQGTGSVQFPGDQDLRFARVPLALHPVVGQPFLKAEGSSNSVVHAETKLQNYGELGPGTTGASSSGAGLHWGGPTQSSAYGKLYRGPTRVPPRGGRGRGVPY", "experiment": "Inhibition of human full length recombinant CDK12/cyclinK at 1 uM using RSRSRSRSRSRSRSR as substrate incubated for 120 mins in presence of [gamma-33P]ATP at by radiometric assay relative to control", "assay_type": "protein-complex assay"}, "[9]": {"molecular_target": "Dual specificity protein kinase CLK1 (Homo sapiens) (UniProt P49759)", "experiment": "Inhibition of recombinant human CLK1 (130 to end residues) at 1 uM using ERMRPRKRQGSVRRRV as substrate measured after 40 mins in presence of [gamma33P]ATP by scintillation counting method relative to control"}, "[10]": {"molecular_target": "Platelet-derived growth factor receptor beta (Homo sapiens) (UniProt P09619)", "sequence (P09619 whole entry)": "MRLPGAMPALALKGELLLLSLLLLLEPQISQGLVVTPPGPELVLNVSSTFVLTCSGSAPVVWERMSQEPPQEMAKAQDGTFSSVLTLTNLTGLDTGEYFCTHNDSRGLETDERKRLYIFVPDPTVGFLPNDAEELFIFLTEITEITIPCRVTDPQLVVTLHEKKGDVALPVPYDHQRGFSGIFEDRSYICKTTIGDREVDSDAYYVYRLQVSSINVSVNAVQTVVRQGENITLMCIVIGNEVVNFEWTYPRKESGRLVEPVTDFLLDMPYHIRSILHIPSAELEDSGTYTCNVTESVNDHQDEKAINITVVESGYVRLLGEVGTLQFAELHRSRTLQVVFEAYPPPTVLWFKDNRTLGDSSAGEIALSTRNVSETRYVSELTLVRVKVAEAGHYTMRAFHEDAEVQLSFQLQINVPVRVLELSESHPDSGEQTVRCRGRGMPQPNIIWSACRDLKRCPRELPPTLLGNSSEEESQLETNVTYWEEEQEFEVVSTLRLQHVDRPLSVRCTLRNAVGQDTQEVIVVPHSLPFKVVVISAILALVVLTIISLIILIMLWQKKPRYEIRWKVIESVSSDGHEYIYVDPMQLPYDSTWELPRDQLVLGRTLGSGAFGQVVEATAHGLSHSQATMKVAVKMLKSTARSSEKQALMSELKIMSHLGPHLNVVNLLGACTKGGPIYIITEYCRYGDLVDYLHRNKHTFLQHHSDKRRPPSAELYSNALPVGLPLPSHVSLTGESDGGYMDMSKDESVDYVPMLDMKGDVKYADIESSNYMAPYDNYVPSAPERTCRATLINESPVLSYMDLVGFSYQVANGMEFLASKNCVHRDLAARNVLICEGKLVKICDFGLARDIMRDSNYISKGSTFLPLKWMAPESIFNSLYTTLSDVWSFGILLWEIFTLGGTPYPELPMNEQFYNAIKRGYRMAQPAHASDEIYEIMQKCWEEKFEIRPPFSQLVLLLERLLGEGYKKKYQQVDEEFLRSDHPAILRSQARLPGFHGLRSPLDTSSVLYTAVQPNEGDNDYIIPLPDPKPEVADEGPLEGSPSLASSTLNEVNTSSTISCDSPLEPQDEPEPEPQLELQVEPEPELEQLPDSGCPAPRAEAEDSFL", "experiment": "Inhibition of recombinant human PDGFRbeta (557 to end residues) at 1 uM using poly[Glu:Tyr] (4:1) as substrate measured after 40 mins in presence of [gamma33P]ATP by scintillation counting method relative to control"}, "[11]": {"molecular_target": "Ephrin type-A receptor 5 (Homo sapiens) (UniProt P54756)", "experiment": "Inhibition of recombinant human EphA5 (655 to 956 residues) at 1 uM using poly(Glu, Tyr) 4:1 as substrate measured after 40 mins in presence of [gamma33P]ATP by scintillation counting method relative to control"}, "[12]": {"molecular_target": "Mitogen-activated protein kinase 12 (Homo sapiens) (UniProt P53778)", "experiment": "Inhibition of recombinant full-length human SAPK3 at 1 uM using myelin basic protein as substrate measured after 40 mins in presence of [gamma33P]ATP by scintillation counting method relative to control"}, "[13]": {"molecular_target": "Serine/threonine-protein kinase haspin (Homo sapiens) (UniProt Q8TF76)", "sequence (Q8TF76 whole entry)": "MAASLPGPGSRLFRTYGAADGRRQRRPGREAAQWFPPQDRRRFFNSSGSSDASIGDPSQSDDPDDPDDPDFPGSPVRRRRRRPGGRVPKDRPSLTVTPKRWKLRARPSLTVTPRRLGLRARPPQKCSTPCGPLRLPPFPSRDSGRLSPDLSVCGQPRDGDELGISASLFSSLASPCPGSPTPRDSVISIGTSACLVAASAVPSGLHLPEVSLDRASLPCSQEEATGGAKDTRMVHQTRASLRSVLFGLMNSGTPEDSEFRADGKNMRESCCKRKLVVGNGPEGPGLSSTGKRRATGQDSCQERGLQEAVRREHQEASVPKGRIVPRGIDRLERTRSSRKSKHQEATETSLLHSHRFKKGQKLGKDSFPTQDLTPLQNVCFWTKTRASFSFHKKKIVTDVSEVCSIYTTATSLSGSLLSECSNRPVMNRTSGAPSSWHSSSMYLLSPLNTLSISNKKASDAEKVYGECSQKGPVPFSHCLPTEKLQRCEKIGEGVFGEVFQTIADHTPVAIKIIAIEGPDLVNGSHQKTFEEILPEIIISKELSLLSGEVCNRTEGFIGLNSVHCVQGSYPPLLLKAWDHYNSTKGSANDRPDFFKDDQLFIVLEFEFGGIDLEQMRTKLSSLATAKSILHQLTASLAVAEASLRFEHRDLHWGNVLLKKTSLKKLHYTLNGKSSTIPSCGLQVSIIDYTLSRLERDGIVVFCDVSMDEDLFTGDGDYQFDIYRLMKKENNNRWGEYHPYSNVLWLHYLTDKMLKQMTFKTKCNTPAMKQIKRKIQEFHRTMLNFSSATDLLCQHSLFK", "experiment": "Inhibition of recombinant human haspin (471 to end residues) at 1 uM using RARTLSFAEPG as substrate measured after 40 mins in presence of [gamma33P]ATP by scintillation counting method relative to control", "method_in_brief": "(§3)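 Single-point inhibition at 1 µM was measured in the Eurofins KinaseProfiler panel. Values are the mean of two independent experiments.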"}, "[14]": {"molecular_target": "Inhibitor of nuclear factor kappa-B kinase subunit alpha (Homo sapiens) (UniProt O15111)", "experiment": "Inhibition of human full length recombinant IKKalpha at 1 uM using peptide as substrate incubated for 40 mins in presence of [gamma-33P]ATP at Km concentration by radiometric assay relative to control"}, "[15]": {"molecular_target": "Serine/threonine-protein kinase TBK1 (Homo sapiens) (UniProt Q9UHD2)", "sequence (Q9UHD2 whole entry)": "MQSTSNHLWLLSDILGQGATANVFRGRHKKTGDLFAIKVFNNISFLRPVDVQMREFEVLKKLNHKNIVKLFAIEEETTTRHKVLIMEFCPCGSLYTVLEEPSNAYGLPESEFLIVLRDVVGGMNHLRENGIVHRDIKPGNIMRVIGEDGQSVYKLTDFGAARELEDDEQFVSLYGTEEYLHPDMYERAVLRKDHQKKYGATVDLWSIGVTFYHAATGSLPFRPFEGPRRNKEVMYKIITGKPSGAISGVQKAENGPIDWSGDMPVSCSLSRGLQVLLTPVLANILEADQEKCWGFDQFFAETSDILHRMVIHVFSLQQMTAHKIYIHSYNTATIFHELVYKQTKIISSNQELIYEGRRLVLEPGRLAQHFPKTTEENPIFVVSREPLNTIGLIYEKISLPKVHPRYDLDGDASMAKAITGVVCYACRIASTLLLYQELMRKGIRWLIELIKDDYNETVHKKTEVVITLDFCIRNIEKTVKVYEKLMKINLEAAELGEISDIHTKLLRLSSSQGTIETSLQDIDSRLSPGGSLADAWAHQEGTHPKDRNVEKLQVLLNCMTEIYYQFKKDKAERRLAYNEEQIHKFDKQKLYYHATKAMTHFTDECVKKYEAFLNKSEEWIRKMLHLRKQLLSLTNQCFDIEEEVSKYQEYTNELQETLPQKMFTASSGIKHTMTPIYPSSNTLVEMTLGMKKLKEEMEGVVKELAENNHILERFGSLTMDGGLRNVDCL", "experiment": "Inhibition of recombinant full-length human TBK1 at 1 uM using KRRRALS(p)VASLPGL as substrate measured after 40 mins in presence of [gamma33P]ATP by scintillation counting method relative to control", "method_in_brief": "as §3"}, "[16]": {"molecular_target": "Serine/threonine-protein kinase tousled-like 2 (Homo sapiens) (UniProt Q86UE8)", "experiment": "Inhibition of human TLK2 (387 to end residues) at 1 uM using casein as substrate measured after 40 mins in presence of [gamma33P]ATP by scintillation counting method relative to control", "method_in_brief": "as §2"}, "[17]": {"molecular_target": "LIM domain kinase 1 (Homo sapiens) (UniProt P53667)", "experiment": "Inhibition of recombinant human LIMK1 (285 to 638 residues) at 1 uM using cofilin as substrate measured after 40 mins in presence of [gamma33P]ATP by scintillation counting method relative to control"}, "[18]": {"molecular_target": "Serine/threonine-protein kinase STK11 (Homo sapiens) (UniProt Q15831)", "experiment": "Inhibition of recombinant full-length human LKB1 at 1 uM using LSNLYHQGKFLQTFCGSPLYRRR as substrate measured after 40 mins in presence of [gamma33P]ATP by scintillation counting method relative to control"}, "[19]": {"molecular_target": "Death-associated protein kinase 3 (Homo sapiens) (UniProt O43293)", "experiment": "Inhibition of recombinant human ZIPK (1 to 290 residues) at 1 uM using KKLNRTLSFAEPG as substrate measured after 40 mins in presence of [gamma33P]ATP by scintillation counting method relative to control", "method_in_brief": "as §3"}, "[20]": {"system": "PI3-kinase p110-alpha/p85-alpha (Homo sapiens), P27986+P42336 [E545K]", "experiment": "Inhibition of recombinant full-length human PI3K p110alpha/p85alpha E545K mutant at 1 uM using phosphatidylinositol-4, 5-bisphosphate as substrate measured after 40 mins by HTRF assay relative to control", "assay_type": "protein-complex assay"}, "[21]": {"molecular_target": "Cyclin-dependent kinase 9 (Homo sapiens) (UniProt P50750)", "sequence (P50750 whole entry)": "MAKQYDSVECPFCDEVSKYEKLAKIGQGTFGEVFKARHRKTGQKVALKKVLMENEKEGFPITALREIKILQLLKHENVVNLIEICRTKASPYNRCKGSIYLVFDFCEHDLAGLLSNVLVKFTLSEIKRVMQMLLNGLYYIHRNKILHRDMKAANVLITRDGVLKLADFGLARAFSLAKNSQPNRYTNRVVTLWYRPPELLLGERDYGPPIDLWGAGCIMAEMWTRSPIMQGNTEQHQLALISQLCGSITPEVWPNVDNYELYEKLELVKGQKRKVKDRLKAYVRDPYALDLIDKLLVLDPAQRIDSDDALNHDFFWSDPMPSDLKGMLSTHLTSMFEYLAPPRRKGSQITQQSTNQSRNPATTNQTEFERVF", "settings": "0.25 to 1 uM"}}, "note": "Activity calls are given as the source filed them. The calls are words filed in the database; no cut-off is given here.", "data": [{"smiles": "CN(C)C(=O)c1cc2cnc(Nc3ccc(NC(=O)CCCCCCCN=C=S)cc3)nc2n1C1CCCC1", "values": [{"measurement": "IC50", "setting": "[1]", "result": 0.145, "unit": "µM"}, {"measurement": "inhibition at 10 µM", "setting": "[2]", "result": 99.2, "unit": "%"}, {"measurement": "IC50", "setting": "[3]", "result": 5.61, "unit": "µM"}, {"measurement": "inhibition in vivo at 80 mg/kg", "setting": "[4]", "result": 94.7, "unit": "%"}, {"measurement": "Activity", "setting": "[5]", "result": "Active"}, {"measurement": "inhibition", "setting": "[6]", "result": 27, "unit": "%"}, {"measurement": "inhibition", "setting": "[7]", "result": 60, "unit": "%"}, {"measurement": "inhibition", "setting": "[8]", "result": 45, "unit": "%"}, {"measurement": "inhibition", "setting": "[9]", "result": 14, "unit": "%"}, {"measurement": "inhibition", "setting": "[10]", "result": 2, "unit": "%"}, {"measurement": "inhibition", "setting": "[11]", "result": 6, "unit": "%"}, {"measurement": "inhibition", "setting": "[12]", "result": 4, "unit": "%"}, {"measurement": "inhibition", "setting": "[13]", "result": 11, "unit": "%"}, {"measurement": "inhibition", "setting": "[14]", "result": -1, "unit": "%"}, {"measurement": "inhibition", "setting": "[15]", "result": 12, "unit": "%"}, {"measurement": "inhibition", "setting": "[16]", "result": 8, "unit": "%"}, {"measurement": "inhibition", "setting": "[17]", "result": 71, "unit": "%"}, {"measurement": "inhibition", "setting": "[18]", "result": 0, "unit": "%"}, {"measurement": "inhibition", "setting": "[19]", "result": 1, "unit": "%"}, {"measurement": "inhibition", "setting": "[20]", "result": 4, "unit": "%"}, {"measurement": "inhibition", "setting": "[21]", "result": "Active"}]}]}
